From ChEMBL document CHEMBL4138082 (Eur J Med Chem, 2017)
pIC50: −log10 of the molar value. Active and inactive are the calls of the source. No cut-off for these calls is given here.

Key:
HepG2 [1] = assay: Cell cycle arrest in human HepG2 cells assessed as G1 phase accumulation at 0.125 uM after 48 hrs in presence of hemoglobin by propidium iodide staining based flow cytometry (reference value: 52.93%); format: functional
HepG2 [2] = assay: Cell cycle arrest in human HepG2 cells assessed as G1 phase accumulation at 0.0625 uM after 48 hrs in presence of hemoglobin by propidium iodide staining based flow cytometry (reference value: 52.93%); format: functional
HepG2 [3] = assay: Induction of apoptosis in human HepG2 cells assessed as nuclear fragmentation at 0.0625 to 0.25 uM measured after 48 hrs by Hoechst 33258 staining based fluorescent microscopic analysis; format: functional, cell-based
PC-3 = assay: Antiproliferative activity against human PC3 cells after 72 hrs by MTT assay; format: functional, cell-based; conditions: PC-3, 72 h
In short: (§1)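 MTT assay. Cells were seeded and grown 24 h at 37 °C in 5% CO2, then exposed to compound or left untreated for 72 h. MTT (5 mg/mL stock) was added for 4 h and the formazan dissolved in DMSO. OD was read at 570 nm. IC50 is the concentration giving 50% growth inhibition, reported as mean ± SD of three independent experiments. Vehicle reference was 0.1% DMSO.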

HepG2 [4] = assay: Induction of apoptosis in human HepG2 cells assessed as early apoptotic cells at 0.25 uM after 48 hrs in presence of hemoglobin by Annexin V-APC/7-AAD staining based flow cytometry (reference value: 3.18%); format: functional
HepG2 [5] = assay: Induction of apoptosis in human HepG2 cells assessed as cell population with mitochondrial membrane potential loss at 0.0625 uM measured after 48 hrs by JC-1 staining based flow cytometry (reference value: 1.49%); format: functional
In short: (§2)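 HepG-2 cells were exposed 48 h to 0.0625, 0.125 or 0.25 µM or to vehicle, then washed in PBS and stained with JC-1 in the dark. Red aggregate versus green monomer fluorescence was measured by flow cytometry to give the percentages of cells with healthy versus collapsed mitochondrial membrane potential.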

HepG2 [6] = assay: Cell cycle arrest in human HepG2 cells assessed as S phase accumulation at 0.0625 uM after 48 hrs by propidium iodide staining based flow cytometry (reference value: 43.88%); format: functional
In short: (§3)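 HepG-2 cells were plated and grown 24 h at 37 °C, then treated 48 h at 0, 0.0625, 0.125 or 0.25 µM, with 0.1% DMSO as control. Cells were fixed overnight in 70% ethanol at 4 °C, treated with RNase A and stained with propidium iodide. DNA content was measured by flow cytometry to give cell-cycle phase distribution.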

HepG2 [7] = assay: Induction of apoptosis in human HepG2 cells assessed as late apoptotic cells at 0.0625 uM after 48 hrs by […] based flow cytometry (reference value: 3.36%); format: functional
[8] = Drug metabolism in human HepG2 cells assessed as NO release by measuring nitrite formation at 100 uM after 1 hr by Griess assay; format: ADME, cell-based; conditions: hepg2, 1 h
In short: (§4)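 HepG-2 or L-02 cells were exposed to 100 µM of each compound for 60 min and then harvested. Lysates were mixed with Griess reagent for 10 min at 37 °C and absorbance was read at 550 nm. NO release is expressed as nitrite, reported as mean ± SD of three independent experiments.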

HepG2 [9] = assay: Induction of apoptosis in human HepG2 cells assessed as early apoptotic cells at 0.25 uM after 48 hrs by […] based flow cytometry (reference value: 3.18%); format: functional
HepG2 [10] = assay: Cell cycle arrest in human HepG2 cells assessed as S phase accumulation at 0.125 uM after 48 hrs by propidium iodide staining based flow cytometry (reference value: 43.88%); format: functional; in short: as §3
HepG2 [11] = assay: Cell cycle arrest in human HepG2 cells assessed as G2 phase accumulation at 0.25 uM after 48 hrs by propidium iodide staining based flow cytometry (reference value: 23.38%); format: functional; in short: as §3
HepG2 [12] = assay: Upregulation of caspase 3 level in human HepG2 cells up to 0.25 uM after 48 hrs by Western blot method; format: functional, cell-based
[13] = Drug metabolism in human L02 cells assessed as NO release by measuring nitrite formation at 100 uM after 1 hr by Griess assay; format: ADME, cell-based; conditions: l02, 1 h; in short: as §4
HepG2 [14] = assay: Induction of apoptosis in human HepG2 cells assessed as cell population with intact mitochondrial membrane potential at 0.25 uM measured after 48 hrs by JC-1 staining based flow cytometry (reference value: 98.51%); format: functional; in short: as §2
HepG2 [15] = assay: Cell cycle arrest in human HepG2 cells assessed as S phase accumulation at 0.25 uM after 48 hrs in presence of hemoglobin by propidium iodide staining based flow cytometry (reference value: 36.40%); format: functional
HepG2 [16] = assay: Induction of apoptosis in human HepG2 cells assessed as early apoptotic cells at 0.0625 uM after 48 hrs by […] based flow cytometry (reference value: 3.18%); format: functional
HepG2 [17] = assay: Cell cycle arrest in human HepG2 cells assessed as S phase accumulation at 0.25 uM after 48 hrs by propidium iodide staining based flow cytometry (reference value: 43.88%); format: functional; in short: as §3
HepG2 [18] = assay: Cell cycle arrest in human HepG2 cells assessed as G2 phase accumulation at 0.0625 uM after 48 hrs by propidium iodide staining based flow cytometry (reference value: 23.38%); format: functional; in short: as §3
HepG2 [19] = assay: Cell cycle arrest in human HepG2 cells assessed as S phase accumulation at 0.125 uM after 48 hrs in presence of hemoglobin by propidium iodide staining based flow cytometry (reference value: 36.40%); format: functional
HepG2 [20] = assay: Induction of mitochondrial membrane potential loss in human HepG2 cells measured after 48 hrs by JC-1 staining based flow cytometry; format: functional, cell-based
In short: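 After 48 h exposure to 0.0625, 0.125 or 0.25 mM (so in the source) or vehicle, HepG-2 cells washed in PBS and stained with JC-1 in the dark. Flow cytometry scored cells with healthy (red aggregate) versus collapsed (green monomer) mitochondrial membrane potential.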

HepG2 [21] = assay: Downregulation of Bcl-xl level in human HepG2 cells up to 0.25 uM after 48 hrs by Western blot method; format: functional, cell-based
In short: (§5)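 HepG-2 cells were exposed 48 h to 0, 0.0625, 0.125 or 0.25 µM and lysed on ice for 20 min. Equal protein loads were run on 12% SDS-PAGE and transferred to PVDF. Membranes were probed overnight at 4 °C with primary antibodies, then with HRP-conjugated secondaries, and detected by ECL chemiluminescence.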

HepG2 [22] = assay: Cell cycle arrest in human HepG2 cells assessed as G1 phase accumulation at 0.25 uM after 48 hrs by propidium iodide staining based flow cytometry (reference value: 32.74%); format: functional; in short: as §3
HepG2 [23] = assay: Downregulation of pro-caspase 3 level in human HepG2 cells up to 0.25 uM after 48 hrs by Western blot method; format: functional, cell-based; in short: as §5
HepG2 [24] = assay: Cell cycle arrest in human HepG2 cells assessed as G1 phase accumulation at 0.25 uM after 48 hrs in presence of hemoglobin by propidium iodide staining based flow cytometry (reference value: 52.93%); format: functional
HepG2 [25] = assay: Cell cycle arrest in human HepG2 cells assessed as G2 phase accumulation at 0.25 uM after 48 hrs in presence of hemoglobin by propidium iodide staining based flow cytometry (reference value: 10.67%); format: functional
HepG2 [26] = assay: Antiproliferative activity against human HepG2 cells after 72 hrs by MTT assay; format: functional, cell-based; conditions: HepG2, 72 h; in short: as §1

Structure (SMILES): C[C@H]1CCC/C=C/[C@@H]2C[C@H](OC(=O)CCCC(=O)OCCOc3no[n+]([O-])c3S(=O)(=O)c3ccccc3)C[C@H]2[C@H](OC(=O)CCCC(=O)OCCOc2no[n+]([O-])c2S(=O)(=O)c2ccccc2)/C=C/C(=O)O1
- Activity (HepG2 [1]): 63.24%
- Activity (HepG2 [2]): 68.06%
- Activity (HepG2 [3]): Active
- pIC50 (PC-3): 7.60
- Activity (HepG2 [4]): 8.7%
- Activity (HepG2 [5]): 16.58%
- Activity (HepG2 [6]): 48.2%
- Activity (HepG2 [7]): 11.76%
- Drug metabolism [8]: 98.5 µM
- Activity (HepG2 [9]): 15.03%
- Activity (HepG2 [10]): 51.22%
- Activity (HepG2 [11]): 2.67%
- Activity (HepG2 [12]): Active
- Drug metabolism [13]: 22.4 µM
- Activity (HepG2 [14]): 39.86%
- Activity (HepG2 [15]): 22.37%
- Activity (HepG2 [16]): 3.1%
- Activity (HepG2 [17]): 72.16%
- Activity (HepG2 [18]): 18.96%
- Activity (HepG2 [19]): 30.54%
- Activity (HepG2 [20]): Dose-dependent effect
- Activity (HepG2 [21]): Active
- Activity (HepG2 [22]): 25.17%
- Activity (HepG2 [23]): Active
- Activity (HepG2 [24]): 72.34%
- Activity (HepG2 [25]): 5.3%
- pIC50 (HepG2 [26]): 6.74
